Experiments:
[1] = system: SNB-75; assay: Cytotoxicity against human SNB75 cells after 48 hrs by SRB assay; assay type: functional; details: SNB-75, 48 h; for GI50: read-out: GI50; for CC50: read-out: LC50 (the source's name); for TGI: read-out: TGI
[2] = system: MDA-MB-468; assay: Cytotoxicity against human MDA-MB-468 cells after 48 hrs by SRB assay; assay type: functional; details: MDA-MB-468, 48 h; for GI50: read-out: GI50; for TGI: read-out: TGI
[3] = system: SK-MEL-28; assay: Growth inhibition of human SK-MEL-28 cells assessed as cell growth at 10^-7 M incubated for 48 hrs by sulforhodamine B assay relative to control; assay type: functional; details: SK-MEL-28, 48 h, read-out: Activity
[4] = system: SR; assay: Growth inhibition of human SR cells assessed as cell growth at 10^-7 M incubated for 48 hrs by sulforhodamine B assay relative to control; assay type: functional; details: read-out: Activity
[5] = system: Malme-3M; assay: Growth inhibition of human MALME-3M cells assessed as cell growth at 10^-6 M incubated for 48 hrs by sulforhodamine B assay relative to control; assay type: functional; details: read-out: Activity
[6] = system: CCRF-CEM; assay: Growth inhibition of human CCRF-CEM cells assessed as cell growth at 10^-7 M incubated for 48 hrs by sulforhodamine B assay relative to control; assay type: functional; details: read-out: Activity
[7] = system: HL-60(TB); assay: Growth inhibition of human HL-60(TB) cells assessed as cell growth at 10^-5 M incubated for 48 hrs by sulforhodamine B assay relative to control; assay type: functional; details: HL-60, 48 h, read-out: Activity
[8] = system: UACC-257; assay: Growth inhibition of human UACC257 cells assessed as cell growth at 10^-6 M incubated for 48 hrs by sulforhodamine B assay relative to control; assay type: functional; details: UACC-257, 48 h, read-out: Activity
[9] = system: SK-MEL-5; assay: Growth inhibition of human SK-MEL-5 cells assessed as cell growth at 10^-8 M incubated for 48 hrs by sulforhodamine B assay relative to control; assay type: functional; details: SK-MEL-5, 48 h, read-out: Activity
[10] = system: A549; assay: Growth inhibition of human A549/ATCC cells assessed as cell growth at 10^-4 M incubated for 48 hrs by sulforhodamine B assay relative to control; assay type: functional; details: A549, 48 h, read-out: Activity
[11] = system: L1210; assay: Antiproliferative activity against mouse L1210 cells after 48 hrs by Coulter counter method; assay type: functional, cell-based; details: L1210, 48 h
Procedure, shortened: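 Cell count assay in 96-well microtiter plates; (5–7.5) × 10⁴ tumor cells per well plus test compound. Cells proliferated at 37 °C in humidified CO₂-controlled atmosphere, 48 h for murine leukemia L1210, 72 h for human lymphocytic CEM and cervix carcinoma HeLa. Counted by Coulter counter; IC₅₀ is the concentration that inhibits proliferation by 50%.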

[12] = system: MDA-MB-435; assay: Cytotoxicity against human MDA-MB-435 cells after 48 hrs by SRB assay; assay type: functional; details: MDA-MB-435, 48 h; for GI50: read-out: GI50; for TGI: read-out: TGI
[13] = system: UACC-62; assay: Growth inhibition of human UACC62 cells assessed as cell growth at 10^-5 M incubated for 48 hrs by sulforhodamine B assay relative to control; assay type: functional; details: UACC-62, 48 h, read-out: Activity
[14] = system: T47D; assay: Growth inhibition of human T47D cells assessed as cell growth at 10^-7 M incubated for 48 hrs by sulforhodamine B assay relative to control; assay type: functional; details: read-out: Activity
[15] = system: MDA-MB-231; assay: Growth inhibition of human MDA-MB-231 cells assessed as cell growth at 10^-5 M incubated for 48 hrs by sulforhodamine B assay relative to control; assay type: functional; details: MDA-MB-231, 48 h, read-out: Activity
[16] = system: SW-620; assay: Growth inhibition of human SW620 cells assessed as cell growth at 10^-7 M incubated for 48 hrs by sulforhodamine B assay relative to control; assay type: functional; details: SW-620, 48 h, read-out: Activity
[17] = system: UO-31; assay: Growth inhibition of human UO31 cells assessed as cell growth at 10^-7 M incubated for 48 hrs by sulforhodamine B assay relative to control; assay type: functional; details: UO-31, 48 h, read-out: Activity
[18] = system: UACC-257; assay: Cytotoxicity against human UACC257 cells after 48 hrs by SRB assay; assay type: functional; details: UACC-257, 48 h; for GI50: read-out: GI50; for CC50: read-out: LC50 (the source's name); for TGI: read-out: TGI
[19] = system: EKVX; assay: Cytotoxicity against human EKVX cells after 48 hrs by SRB assay; assay type: functional; details: for GI50: read-out: GI50; for TGI: read-out: TGI; for CC50: read-out: pLC50 (the source's name) (converted)
[20] = system: NCI-H322M; assay: Growth inhibition of human NCI-H322M cells assessed as cell growth at 10^-6 M incubated for 48 hrs by sulforhodamine B assay relative to control; assay type: functional; details: read-out: Activity
[21] = system: ACHN; assay: Growth inhibition of human ACHN cells assessed as cell growth at 10^-8 M incubated for 48 hrs by sulforhodamine B assay relative to control; assay type: functional; details: read-out: Activity
[22] = system: U-251; assay: Growth inhibition of human U251 cells assessed as cell growth at 10^-7 M incubated for 48 hrs by sulforhodamine B assay relative to control; assay type: functional; details: U-251, 48 h, read-out: Activity
[23] = system: SK-MEL-5; assay: Cytotoxicity against human SK-MEL-5 cells after 48 hrs by SRB assay; assay type: functional; details: SK-MEL-5, 48 h; for GI50: read-out: GI50; for CC50: read-out: LC50 (the source's name); for TGI: read-out: TGI
[24] = system: M14; assay: Growth inhibition of human M14 cells assessed as cell growth at 10^-8 M incubated for 48 hrs by sulforhodamine B assay relative to control; assay type: functional; details: M14, 48 h, read-out: Activity
[25] = system: DU-145; assay: Growth inhibition of human DU145 cells assessed as cell growth at 10^-6 M incubated for 48 hrs by sulforhodamine B assay relative to control; assay type: functional; details: DU-145, 48 h, read-out: Activity
[26] = system: NCI-H522; assay: Growth inhibition of human NCI-H522 cells assessed as cell growth at 10^-7 M incubated for 48 hrs by sulforhodamine B assay relative to control; assay type: functional; details: NCI-H522, 48 h, read-out: Activity
[27] = system: HCT-116; assay: Growth inhibition of human HCT116 cells assessed as cell growth at 10^-5 M incubated for 48 hrs by sulforhodamine B assay relative to control; assay type: functional; details: HCT-116, 48 h, read-out: Activity
[28] = system: PC-3; assay: Growth inhibition of human PC3 cells assessed as cell growth at 10^-4 M incubated for 48 hrs by sulforhodamine B assay relative to control; assay type: functional; details: PC-3, 48 h, read-out: Activity
[29] = system: SW-620; assay: Growth inhibition of human SW620 cells assessed as cell growth at 10^-5 M incubated for 48 hrs by sulforhodamine B assay relative to control; assay type: functional; details: SW-620, 48 h, read-out: Activity
[30] = system: MDA-MB-231; assay: Growth inhibition of human MDA-MB-231 cells assessed as cell growth at 10^-8 M incubated for 48 hrs by sulforhodamine B assay relative to control; assay type: functional; details: MDA-MB-231, 48 h, read-out: Activity
[31] = system: HCT-116; assay: Growth inhibition of human HCT116 cells assessed as cell growth at 10^-4 M incubated for 48 hrs by sulforhodamine B assay relative to control; assay type: functional; details: HCT-116, 48 h, read-out: Activity
[32] = system: OVCAR-3; assay: Growth inhibition of human OVCAR3 cells assessed as cell growth at 10^-4 M incubated for 48 hrs by sulforhodamine B assay relative to control; assay type: functional; details: OVCAR-3, 48 h, read-out: Activity
[33] = read-out: pLC50 (the source's name) (converted)
[34] = read-out: LC50 (the source's name)

C#C[C@@]1(O)[C@@H](CO)O[C@@H](n2cc(Br)c3c(N)ncnc32)[C@@H]1O
GI50 [1]: 0.221 to 0.249 µM | CC50 [1]: 1.64 to 3.67 µM | TGI [1]: 0.519 to 1.07 µM | GI50 [2]: 0.115 to 0.219 µM | TGI [2]: 0.352 to 0.637 µM | CC50 [2, 33]: 1.91 µM | growth at 0.1 µM [3]: 77 to 94% | growth at 0.1 µM [4]: 20 to 46% | growth at 1 µM [5]: 43 to 47% | growth at 0.1 µM [6]: 58 to 83% | growth at 10 µM [7]: -51% | growth at 1 µM [8]: 60 to 73% | growth at 0.01 µM [9]: 93 to 96% | growth at 100 µM [10]: 9 to 12% | IC50 [11]: 0.028 µM | GI50 [12]: 0.105 to 0.294 µM | TGI [12]: 5.36 to 19.7 µM | CC50 [12, 33]: > 100 µM | growth at 10 µM [13]: 4 to 8% | growth at 0.1 µM [14]: 5 to 32% | growth at 10 µM [15]: 1 to 6% | growth at 0.1 µM [16]: 18 to 45% | growth at 0.1 µM [17]: 55 to 57% | GI50 [18]: 2.82 to 5.9 µM | CC50 [18]: > 100 µM | TGI [18]: 49.2 to 77 µM | GI50 [19]: 0.15 to 0.261 µM | TGI [19]: 1.25 to 5.75 µM | CC50 [19]: > 100 µM | growth at 1 µM [20]: 26 to 33% | growth at 0.01 µM [21]: 97% | growth at 0.1 µM [22]: 2 to 11% | GI50 [23]: 0.0478 to 0.239 µM | CC50 [23]: 6.24 to 100 µM | TGI [23]: 0.522 to 7.18 µM | growth at 0.01 µM [24]: 92 to 94% | growth at 1 µM [25]: 15 to 16% | growth at 0.1 µM [26]: 38 to 67% | growth at 10 µM [27]: 3 to 5% | growth at 100 µM [28]: -5% | growth at 10 µM [29]: 4 to 5% | growth at 0.01 µM [30]: 90 to 104% | growth at 100 µM [31]: 3 to 5%

C#C[C@@]1(O)[C@@H](CO)O[C@@H](n2cc(I)c3c(N)ncnc32)[C@@H]1O
GI50 [1]: 0.373 to 0.559 µM | CC50 [1]: 5.53 to 5.92 µM | TGI [1]: 1.81 to 2.18 µM | GI50 [2]: 0.147 to 0.158 µM | CC50 [2, 34]: 5.51 to 5.65 µM | TGI [2]: 0.421 to 0.746 µM | growth at 0.1 µM [3]: 86 to 88% | growth at 0.1 µM [4]: 60 to 86% | growth at 1 µM [5]: 39 to 61% | growth at 0.1 µM [6]: 72 to 74% | growth at 1 µM [8]: 72 to 79% | growth at 0.01 µM [9]: 87 to 94% | growth at 100 µM [10]: 4 to 8% | IC50 [11]: 0.056 µM | growth at 100 µM [32]: 1 to 2% | GI50 [12]: 0.32 to 0.699 µM | CC50 [12, 34]: > 100 µM | TGI [12]: 11.7 to 14 µM | growth at 10 µM [15]: 10 to 12% | growth at 0.1 µM [16]: 39% | growth at 0.1 µM [17]: 46 to 50% | GI50 [18]: 2.18 to 2.5 µM | CC50 [18]: > 100 µM | TGI [18]: 18.6 to 41.5 µM | GI50 [19]: 0.395 to 0.421 µM | TGI [19]: 4.04 to 7.14 µM | CC50 [19]: > 100 µM | growth at 1 µM [20]: 37 to 44% | growth at 0.01 µM [21]: 98% | growth at 0.1 µM [22]: 40 to 45% | GI50 [23]: 0.179 to 0.243 µM | CC50 [23]: > 100 µM | TGI [23]: 2.09 to 5.2 µM | growth at 0.01 µM [24]: 85 to 94% | growth at 1 µM [25]: 19 to 26% | growth at 0.1 µM [26]: 42 to 64% | growth at 10 µM [27]: 3% | growth at 10 µM [29]: 4% | growth at 0.01 µM [30]: 96 to 100% | growth at 100 µM [31]: 4%

— ChEMBL document CHEMBL4270599, “Synthesis of a 3'-C-ethynyl-β-d-ribofuranose purine nucleoside library: Discovery of C7-deazapurine analogs as potent antiproliferative nucleosides” (Eur J Med Chem, 2018)
